Source: PubChem BioAssay
PAD4 FP inh: PAD4 (human) enzyme inhibition; recombinant PAD4, RCA probe fluorescence polarization; inhibition, % at 6.36 µM; 330,000 tested, 0.41% active;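 active means percent inhibition above a cutoff equal to the mean of all tested compounds plus 3 SD, cut at about 15% in these data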;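 further: 0% = PAD4 with RCA probe and DMSO and 100% = probe without PAD4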
GSTO1 counter: blocks human GSTO1 in RBBP9 counter-screen; P78417; recombinant GSTO1, activity-based probe fluorescence polarization; inhibition, % at 5.96 µM; 300,000 tested, 1.1% active; AID 1974;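 active means inhibition above the campaign mean inhibition plus 3 SD, cut at about 35% in these data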;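 further: 0% = GSTO1-1 with DMSO and 100% = wells lacking GSTO1-1 enzyme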
Apaf1 inhib: human Apaf-1 inhibition. 330,000 tested, 0.71% active. inhibition, % at 20 µM. O14727. reconstituted apoptosome caspase-3 activity, DEVD-Rh110 fluorescence. AID 489030; active means inhibition of at least 40% at 20 µM;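 further: plate controls were DMSO wells for no effect and DEVD-CHO caspase inhibitor wells for full effect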
Target sequence (O14727 whole entry, looked up): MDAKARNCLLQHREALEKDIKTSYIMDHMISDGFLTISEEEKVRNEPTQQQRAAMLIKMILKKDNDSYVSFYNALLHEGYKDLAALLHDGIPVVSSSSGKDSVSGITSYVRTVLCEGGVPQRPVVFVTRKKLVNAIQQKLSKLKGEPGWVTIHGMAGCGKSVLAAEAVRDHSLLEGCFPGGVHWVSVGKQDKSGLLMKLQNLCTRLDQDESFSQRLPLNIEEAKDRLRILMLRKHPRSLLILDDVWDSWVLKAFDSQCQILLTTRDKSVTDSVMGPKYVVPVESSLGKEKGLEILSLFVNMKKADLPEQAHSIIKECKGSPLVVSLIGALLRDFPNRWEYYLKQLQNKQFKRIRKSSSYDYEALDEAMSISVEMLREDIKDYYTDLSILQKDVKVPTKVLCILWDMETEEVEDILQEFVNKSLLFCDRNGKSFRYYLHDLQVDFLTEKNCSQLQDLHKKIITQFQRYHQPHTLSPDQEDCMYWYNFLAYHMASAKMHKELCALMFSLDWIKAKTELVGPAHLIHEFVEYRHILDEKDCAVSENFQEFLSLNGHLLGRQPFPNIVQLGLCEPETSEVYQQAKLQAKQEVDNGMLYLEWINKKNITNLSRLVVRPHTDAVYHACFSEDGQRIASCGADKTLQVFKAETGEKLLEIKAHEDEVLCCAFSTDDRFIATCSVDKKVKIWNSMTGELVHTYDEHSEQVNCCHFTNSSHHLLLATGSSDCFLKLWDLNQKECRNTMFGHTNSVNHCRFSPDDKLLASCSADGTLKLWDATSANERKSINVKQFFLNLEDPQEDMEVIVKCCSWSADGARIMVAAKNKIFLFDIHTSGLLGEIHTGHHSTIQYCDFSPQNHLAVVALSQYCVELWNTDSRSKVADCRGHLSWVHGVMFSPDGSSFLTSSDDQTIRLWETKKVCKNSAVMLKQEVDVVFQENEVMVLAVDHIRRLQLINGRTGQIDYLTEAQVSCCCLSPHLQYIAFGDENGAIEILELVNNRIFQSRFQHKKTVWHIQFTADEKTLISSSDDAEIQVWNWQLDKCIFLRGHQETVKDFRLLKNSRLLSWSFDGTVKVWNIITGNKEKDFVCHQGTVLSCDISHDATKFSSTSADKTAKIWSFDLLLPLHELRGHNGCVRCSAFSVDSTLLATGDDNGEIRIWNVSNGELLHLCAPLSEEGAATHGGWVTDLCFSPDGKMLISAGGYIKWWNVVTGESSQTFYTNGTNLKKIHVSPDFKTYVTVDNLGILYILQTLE
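Assay system: Apoptosome proteins | Medium: pH 7.5 Hepes buffer with CHAPS, BSA, DTT | Also added: Cytochrome c and DEVD-Rh110 substrate | Times: 30 min plus 50 min, RT | Detection: Rhodamine 110 fluorescence at Ex 480/Em 540 nm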
TDP2 absorb: TDP2 (human) inhibition, absorbance primary screen | recombinant TDP2, T5PNP hydrolysis, p-nitrophenol absorbance 415 nm | inhibition, % at 12.8 µM | AID 720702 | 370,000 tested, 0.34% active;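 active means inhibition above the mean of all tested compounds plus 3 SD, set per campaign, cut at about 25% in these data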;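 further: 0% = DMSO with enzyme and 100% = buffer with substrate but no TDP2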
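Assay system: recombinant human TDP2 / Reagent: T5PNP substrate at 5 mM, a TopII-DNA adduct mimic / Measured by: epi absorbance from released p-nitrophenol / Evaluation: % inhibition relative to enzyme-containing and enzyme-free wells / Control set: enzyme-free and DMSO wells / Replicates: each compound tested once, singlicate / Schedule: enzyme reaction with compound for 2 h at 37 °C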
Fh CTSL1 inh: blocks F. hepatica cathepsin L1 in PFM18AAP counter-screen; 300,000 tested, 0.49% active; inhibition, % at 5.96 µM; AID 1906; recombinant F. hepatica cathepsin L1, Z-Leu-Arg-MCA fluorescence;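 active means inhibition above the mean of all tested compounds plus 3 SD, set per screening campaign, cut at about 17% in these data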;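 further: 0% = plate median of test compound wells and 100% = 1 µM Z-Phe-Ala-diazomethylketone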
The depositor's hits bear a star; · = no result shown. Most compounds without a hit are left out; they make up all but 1.8% or so of the library.

SMILES | PAD4 FP inh | GSTO1 counter | Apaf1 inhib | TDP2 absorb | Fh CTSL1 inh
Cc1ccc(C(NC(=O)C(C)C)c2cc([N+](=O)[O-])c3cccnc3c2O)cc1 (stereo not given) | -5.5 | -7.6 | 20.0 | -0.1 | 1.4
COC(=O)[C@]12C[C@H](CC(=O)NCc3cccc(C(F)(F)F)c3)C(=O)N(CCc3ccc(OC)c(OC)c3)C1=C[C@H](COCc1ccccc1)O[C@@H]2C | · | · | · | 0.1 | ·
CC(O)[C@H]1CN=C(N)N1CCc1cc(C(F)(F)F)cc(C(F)(F)F)c1 (stereo not given in full) | -2.7 | -2.2 | 4.9 | 5.9 | -0.3
COC(=O)c1ccccc1NC(=O)NCC1CCN(Cc2ccc(OC)cc2)CC1 | · | · | · | 5.2 | ·
C#CCN(Cc1cccc(F)c1)C(=O)c1nnc2c3cc(F)ccc3n(S(=O)(=O)c3ccc(OC)cc3)c2n1 | · | · | · | -4.4 | ·
CC(=O)c1ccc(NC(=S)Nc2cccc3cnccc23)cc1 | -11.2 | 2.6 | 96.3* | 19.7 | 1.2
CC(c1ccccc1)n1cc(C(=O)NCCCN2CCCC2)nn1 (stereo not given) | · | · | · | 0.2 | ·
CC(Cc1ccc(O)c(O)c1)C(C)Cc1ccc(O)c(O)c1 (stereo not given) | -3.7 | 52.4* | 23.5 | · | -1.3
O=C(CCl)c1ccc2c(c1)CCN2C(=O)C1CC1 | -2.7 | 57.4* | 9.6 | · | 13.2
O=C(NCCOc1nc(N2CCCCC2)nc(N2CCOCC2)n1)Nc1ccccc1 | 1.7 | 1.2 | 6.1 | 0.6 | 1.3
O=C(CC(c1ccc(F)cc1)c1ccco1)N1CCCC1 (stereo not given) | 0.0 | 0.2 | 0.3 | 4.4 | 35.7*
COC(=O)c1c(NC(=O)CCS(=O)(=O)c2ccccc2)sc2c1CCN(C)C2 | 0.7 | 3.4 | -8.9 | -4.3 | -9.4
CCCN1CCc2c(sc(NC(=O)CCS(=O)(=O)c3ccccc3)c2C(=O)OC)C1 | -5.1 | 5.5 | 10.9 | 7.8 | 27.1*
Cc1cccc(C2Nc3cccc4cccc(c34)N2)c1 | -1.4 | 36.5* | 14.1 | -8.2 | -5.6
COCCn1c(=S)[nH]c2sc3c(c2c1=O)CCC(C)C3 (stereo not given) | 1.9 | -9.0 | 11.7 | 3.2 | 3.9
O=[N+]([O-])c1cc(/C=N/n2c(-c3cccnc3)n[nH]c2=S)ccc1Cl | 7.2 | 50.6* | 18.5 | -0.4 | -1.0
COC(=O)CCC(=O)OC1(C)C(=O)C2=CN(c3ccc(OC)cc3)C(c3ccc(OC)cc3)=CC2=C(Br)C1=O (stereo not given) | -28.4 | 36.2* | 27.1 | · | -6.5
COc1ccc(CN(CCC(c2ccccc2)c2ccco2)C(=O)c2ccco2)cc1 (stereo not given) | -3.5 | 1.7 | 24.1 | 7.9 | 23.4*
C[C@@H]1C=CCCO[C@]12C(=O)N(Cc1ccc(Br)cc1)c1cccc(Br)c12 | · | · | · | 4.6 | ·
O=C(NCSc1ccnc(SCNC(=O)c2ccccc2)n1)c1ccccc1 | -6.0 | 18.7 | -19.6 | -2.1 | 19.1*
CCCn1nc(C(=O)Nc2ccc(N3CCOCC3)cc2)c2ccccc2c1=O | -3.2 | · | 5.2 | -0.4 | ·
Cc1ccc(NC2=CC(=O)C(=O)c3ccccc32)c(C)c1 | -12.3 | · | 86.6* | 12.7 | ·
COc1ccccc1NC(=O)OC1CC2CC1[C@H]1CCCCN1[C@H]2Cc1ccccc1 (stereo not given in full) | · | · | · | 4.5 | ·
O=C1c2ccccc2C(=O)N1c1cccc(-c2csc(Nc3ccc4c(c3)OCO4)n2)c1 | -1.1 | 62.3* | · | · | -1.0
COc1ccc(CN(C)C(=O)CCl)cc1 | · | · | · | -7.1 | ·
SMILES | PAD4 FP inh | GSTO1 counter | Apaf1 inhib | TDP2 absorb | Fh CTSL1 inh
CCN(CC)CCCN1C=C2C(=O)C(C)(OC(=O)CCC(=O)OC)C(=O)C(Br)=C2C=C1c1ccc(OC)cc1 (stereo not given) | -18.7 | 32.7 | 34.5 | 9.5 | -15.9
NC(=S)N/N=C1\CCOc2ccc(Cl)cc21 | -3.5 | 3.1 | 1.7 | -2.3 | 63.0*
O=C(OCC#CCSc1nnc(-c2ccncc2)o1)c1cccs1 | -0.8 | 37.0* | -0.2 | 9.7 | -5.5
Cc1ccc(/C=C/C(=O)N2CCN(S(=O)(=O)c3c(C)c(C)cc(C)c3C)CC2)o1 | -1.8 | -3.9 | 26.6 | -0.3 | 43.0*
Cc1ccn2c(=O)nc(SCC(=O)N3CCCC3)nc2c1 | 4.3 | 6.4 | 5.6 | 4.5 | 17.1*
C#CCOCCOCCOCCNc1nc(N2CCN(C(=O)C([C@@H](C)CC)n3cc(C(N)COC(=O)C(F)(F)F)nn3)CC2)nc(N2CCN(C(=O)[C@H](Cc3cc4ccccc4[nH]3)n3cc(C(N)CO)nn3)CC2)n1 (stereo not given in full) | -8.0 | 13.2 | 49.2* | · | 3.2
COc1ccc(S[C@]2(C(=O)N3CCCC3)CC(=O)N(S(=O)(=O)c3ccc(F)cc3)[C@@H]2c2ccc(OC)cc2)cc1 | · | · | · | 7.8 | ·
COc1ccc(/C=N\NC(=O)/C(=C\Nc2nccc(C)n2)NC(=O)c2ccccc2)cc1 | -2.5 | -1.0 | -4.1 | -6.5 | 20.1*
CC1=NN(c2ccccc2)C(=O)/C1=C/c1ccc[nH]1 | 0.7 | 2.2 | -138.2 | -2.0 | -0.1
CCCN(CCC)C(=O)CC(c1ccc(F)cc1)c1ccco1 (stereo not given) | -1.7 | 5.7 | 9.4 | 0.1 | 57.3*
CCN(C(=O)[C@@H](C)[C@@H](O)c1ccc(Cl)cc1)c1ccccc1 | · | · | · | -12.9 | ·
C#CCOCCOCCOCCNc1nc(N2CCN(C(=O)[C@H]([C@@H](C)CC)n3cc([C@@H](N)CO)nn3)CC2)nc(N2CCN(C(=O)[C@H](Cc3cc4ccccc4[nH]3)n3cc([C@@H](N)C(C)CC)nn3)CC2)n1 (stereo not given in full) | -5.0 | -2.3 | 47.9* | · | 3.0
Cc1ccnc(N=Cc2nc(-c3ccccc3Br)oc2O)c1 | -1.5 | 3.1 | -2.9 | 6.1 | 66.6*
COC(=O)[C@]1(C#N)CC(=O)N(C(C)C)[C@@H]1c1ccccc1 | · | · | · | 2.1 | ·
C=CCn1c(SCC(=O)c2ccc(Br)cc2)nnc1C(CC(C)C)NC(=O)c1cccs1 (stereo not given) | 1.4 | 36.3* | 21.7 | 6.2 | 1.8
COc1cc2c(cc1NC(=O)Nc1cccc(C)c1)oc1ccccc12 | -4.5 | -2.6 | -11.5 | -8.0 | 1.0
Cc1ccc(NC(=O)CSc2nnc(-c3ccccc3F)n2-c2ccccc2)c(C)c1 | · | · | · | -4.1 | ·
CC1CCN(C(=O)CSc2nnc(Cn3c(=O)sc4ccccc43)n2C)CC1 | -1.6 | -2.0 | 42.6* | -5.5 | -1.6
COC(=O)c1ccc2c(=O)n(CCCCCC(=O)NC3CCCCC3)c(=O)[nH]c2c1 | · | · | · | -3.9 | ·
CN(C)C=Nc1nc2c(Br)ccc(Br)c2cc1C(=O)NCC(C)(C)C | · | · | · | 8.6 | ·
COc1ccc(/C=C(/NC(=O)c2ccccc2)C(=O)N2CCOCC2)cc1OC | -3.7 | 8.3 | 11.7 | 0.8 | 18.6*
N#CC1=C(N)OC2=C(CN(Cc3ccccc3)C/C2=C\c2cccnc2)C1c1cccnc1 (stereo not given) | 1.9 | -5.7 | -6.5 | 0.9 | 3.2
CC1CCN(c2c3c(nc4ncnn24)CCCC3)CC1 | · | · | · | 6.8 | ·
COc1cc(O)c2c(c1)OC(C)(C)CC2=O | 1.9 | -1.7 | -0.7 | -6.8 | -0.9
O=C(COC(=O)COc1ccccc1)Nc1ncc([N+](=O)[O-])s1 | -4.7 | · | -2.1 | -4.7 | ·
O=C(CCl)Nc1c(C(=O)Nc2ccc3c(c2)OCCO3)oc2ccccc12 | -4.1 | 36.3* | 14.0 | 6.7 | 58.2*
COc1ccc([N+](=O)[O-])cc1NCc1ccccc1 | 4.6 | -2.1 | 20.9 | -1.6 | 3.2
CC(C)(C)OC(=O)N1CCC(N[C@@H](Cc2c[nH]c3ccccc23)C(=O)NCC(c2ccccc2)c2ccccc2)(C(=O)NC2CCCCC2)CC1 | · | · | · | 1.9 | ·
